Results: ChEMBL document CHEMBL1147350, “Sesquiterpene-derived metabolites from the deep water marine sponge Poecillastra sollasi” (J Nat Prod, 1993)
In brackets after ≈: the same amount, converted by molar mass.

Key:
A549 = experiment: Cytotoxicity against human A549 cells by MTT assay; type: functional, cell-based
P388 = experiment: Cytotoxicity against mouse P388 cells by MTT assay; type: functional, cell-based
Cryptococcus neoformans = experiment: Antifungal activity against Cryptococcus neoformans ATCC 32045 after 48 hrs by standard microdilution broth technique; type: functional; conditions: ATCC 32045, 48 h
Method in brief: (§1)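 Broth microdilution MIC in 50 μl total volume. C. albicans ATCC 44506 grown in Sabouraud dextrose broth at 37° for 24 h; Cr. neoformans ATCC 32045 in Emmon's modification of Sabouraud dextrose broth at 37° for 48 h. MIC taken as lowest drug concentration giving complete growth inhibition.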

Candida albicans = experiment: Antifungal activity against Candida albicans ATCC 44506 after 24 hrs by standard microdilution broth technique; type: functional; conditions: ATCC 44506, 24 h; method in brief: as §1
[1] = Displacement of [125I]angiotensin 2 from angiotensin 2 receptor in rat aorta smooth muscle cell membrane by genesys gamma counting
Method in brief: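 Duplicate tubes: 0.88 nM (final) [125I]angiotensin II, membranes 75–125 μg/ml protein, 3 h at 25°; nonspecific with 1 μM unlabeled angiotensin II. GF/C filtration, gamma counting, nonlinear regression.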

SMILES | IC50 (A549) [mg/L] | IC50 (P388) [mg/L] | MIC (Cryptococcus neoformans) [mg/L] | MIC (Candida albicans) [mg/L] | IC50 [1] [µM]
CC1=CCC[C@@H](C)[C@]1(C)CC/C(C)=C/C(=O)N[C@@H]1CCCNC1=O [SOLLASIN B] | 17 (≈ 51.1 µM) | 6 (≈ 18 µM) | 31.2 (≈ 93.8 µM) | 125 (≈ 376 µM) | 
CC1=CCC[C@@H](C)[C@]1(C)CC/C(C)=C/C(=O)N[C@@H]1CCCCNC1=O [SOLLASIN C] | 11 (≈ 31.7 µM) | 8.4 (≈ 24.2 µM) | 15.6 (≈ 45 µM) | 31.2 (≈ 90 µM) | 63
COc1cc(/C=C(\C)CC[C@]2(C)C(C)=CCC[C@H]2C)oc(=O)c1 [SOLLASIN D] | 11.3 (≈ 35.7 µM) | 5.5 (≈ 17.4 µM) |  |  | 42
CC1=CC(=O)CC(C)(CC[C@]2(C)C(C)=CCC[C@H]2C)O1 (some centres undefined) [SOLLASIN E] |  |  | 25 (≈ 90.4 µM) | 25 (≈ 90.4 µM) | 
